Source: PubChem (NMMLSC)
GSH fluor = compound fluoresces at 488/530 nm on GSH beads | 190,000 tested, 0.25% active | GSH beads flow cytometry, compound fluorescence 488/530 nm; active compounds read high | fluorescence (KMESF) at 10 µM; in the data active = fluorescence above about 89;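 also: glutathione beads carrying GST-tagged Bcl family fusion proteins plus one bare bead set; values are compound well signal with DMSO vehicle wells as background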
Arr AP2 block = blocks beta-arrestin peptide binding to AP2 adaptin | 340,000 tested, 0.31% active | inhibition, % at 10 µM | FITC-arrestin peptide / GST-AP2 beads, flow cytometry; AP2 beta2 appendage carries R879A mutation | AID 504490;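 active = inhibition above a set limit, near 3 SD of compounds lacking own fluorescence, cut at about 54% in these data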;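 also: plate controls were DMSO wells for no effect and 5 µM unlabelled arrestin peptide for full effect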
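Material – AP2 appendage R879A on GSH beads · Buffer or medium – PBS with 0.05% Tween 20 and 0.1% BSA · Probe or stimulus – fluorescein-tagged arrestin peptide at 50 nM final · Incubation – compound with beads 12 min RT, then probe 1 h RT · Detection – high-throughput flow cytometry of beads, ex 488, em 535 nm · Evaluation – percent response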
Pemphigus Ab inh = inhibitors of pemphigus antibody binding to human desmoglein-3; P32926; DSG3-coupled beads, scFv-anti-DSG3-GFP binding, flow cytometry; active compounds read low; binding (percent of control), % at 10 µM; 310,000 tested, 0.48% active;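 active = binding more than 3 SD below its plate's average and above zero; inconclusive = below that plate limit but binding exactly zero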;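 also: hits lower antibody fragment binding to DSG3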
Target sequence (P32926 whole entry, looked up, the tested form may be a part): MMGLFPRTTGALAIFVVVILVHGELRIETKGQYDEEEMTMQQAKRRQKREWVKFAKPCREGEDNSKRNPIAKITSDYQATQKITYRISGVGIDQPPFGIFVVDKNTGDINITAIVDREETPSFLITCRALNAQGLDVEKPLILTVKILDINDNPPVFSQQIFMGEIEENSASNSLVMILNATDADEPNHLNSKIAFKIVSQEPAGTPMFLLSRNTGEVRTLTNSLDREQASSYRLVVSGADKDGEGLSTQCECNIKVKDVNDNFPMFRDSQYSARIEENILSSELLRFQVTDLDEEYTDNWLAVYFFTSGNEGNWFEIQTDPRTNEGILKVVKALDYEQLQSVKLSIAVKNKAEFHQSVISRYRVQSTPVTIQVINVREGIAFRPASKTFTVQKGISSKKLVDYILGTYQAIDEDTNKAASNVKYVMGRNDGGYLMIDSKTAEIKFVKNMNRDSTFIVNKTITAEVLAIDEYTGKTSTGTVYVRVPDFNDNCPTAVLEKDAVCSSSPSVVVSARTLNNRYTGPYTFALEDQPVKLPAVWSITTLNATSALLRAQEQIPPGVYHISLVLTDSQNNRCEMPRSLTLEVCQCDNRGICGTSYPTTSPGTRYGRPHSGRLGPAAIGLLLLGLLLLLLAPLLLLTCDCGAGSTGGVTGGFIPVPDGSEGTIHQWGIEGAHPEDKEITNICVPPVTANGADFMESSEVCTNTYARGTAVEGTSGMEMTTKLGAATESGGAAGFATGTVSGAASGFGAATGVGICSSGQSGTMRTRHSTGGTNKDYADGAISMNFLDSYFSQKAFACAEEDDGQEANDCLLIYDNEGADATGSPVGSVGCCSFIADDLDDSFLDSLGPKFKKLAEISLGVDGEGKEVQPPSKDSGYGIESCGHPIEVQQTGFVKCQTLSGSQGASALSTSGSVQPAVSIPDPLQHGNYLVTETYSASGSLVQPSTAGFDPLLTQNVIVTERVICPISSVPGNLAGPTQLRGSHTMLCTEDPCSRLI
Avidin fluor = compound fluoresces at 488/530 nm on avidin beads; compound fluorescence 488/530 nm, flow cytometry; active compounds read high; fluorescence (KMESF) at 10 µM; 220,000 tested, 0.38% active; AID 1775; in the data active = fluorescence above about 47
Arr-AP2 CP1 = blocks beta-arrestin peptide binding to human AP2; shares compounds with Arr AP2 block; GST-AP2 beads, FITC arrestin peptide binding, flow cytometry; GST-fused beta2-adaptin appendage, R879A mutant; inhibition, % at 10 µM; 1,300 tested, 2% active; AID 504908;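 active = inhibition above a set limit, roughly 3 SD of non-fluorescent compound noise, cut at about 38% in these data; inactive = inhibition at or below that limit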;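 also: loss of bead fluorescence from 50 nM FITC arrestin peptide bound to appendage; 0% = negative control wells and 100% = excess unlabelled arrestin peptide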
GST-FITC bead = counter-screen for beta-arrestin AP2 inhibitors: GST-GSH bead binding | AID 588338 | 1,300 tested, 2% active | inhibition, % at 10 µM | shares compounds with Arr AP2 block | GST-fluorescein binding to GSH beads, fluorescence;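 active = inhibition above 50%, about 3 SD of the inhibition seen with non-fluorescent compounds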;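 also: fluorescein maleimide labelled GST captured on 4 micron glutathione beads; higher means more loss of bead fluorescence from quenching or blocked binding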
* marks the source's active call; other numbers are inactive results. Only some compounds are listed: those with a hit (about 1.1% of all), similar ones and a draw of the others.

`Cn1c(N)c(C(=O)COC(=O)c2ccc(OC(F)F)cc2)c(=O)n(C)c1=O` gave Arr AP2 block 16.4, Pemphigus Ab inh 100.9, Arr-AP2 CP1 -0.4 and GST-FITC bead -1.4.
Screening C#Cc1cccc(C(=O)N2CCCC(CCC(=O)NCc3ccccc3F)C2)c1 (stereo not given) returned Arr AP2 block 20.7 and Pemphigus Ab inh 106.2.
Cc1ccc(NC(=O)c2ccc(CSc3nnc(-c4ccncc4)n3C)cc2)cc1 was read as GSH fluor 8, Arr AP2 block 85.1*, Pemphigus Ab inh 103.1, Avidin fluor 10, Arr-AP2 CP1 2.5 and GST-FITC bead 7.5.
For Cc1ccc(C(=O)NCC(=O)NC2CCCCCC2)cc1 the results were Arr AP2 block 16.8 and Pemphigus Ab inh 105.7.
CCOC(=O)C1CCN(c2cc3c(cc2NC(=O)c2ccccc2OCC)n(C)c(=O)n3C)CC1 was read as Arr AP2 block 10.3, Pemphigus Ab inh 100.1, Arr-AP2 CP1 6.1 and GST-FITC bead -3.6.
For Cc1cc(C2(O)C(=O)Nc3ccccc32)ccc1F (stereo not given) the results were Arr AP2 block -6.8 and Pemphigus Ab inh 87.7.
Screening CCOc1ccc(NC(=O)c2ccc(NC(=O)COC(=O)Cc3ccc(OC)cc3)cc2)cc1 returned GSH fluor 10, Arr AP2 block 55.0*, Pemphigus Ab inh 99.0, Avidin fluor 13, Arr-AP2 CP1 4.8 and GST-FITC bead -5.2.
CCN(Cc1ccccc1)S(=O)(=O)c1csc(C(N)=O)c1 was read as Arr AP2 block 15.9.
For CC(C)Cn1c(N)c(C(=O)COC(=O)c2ccc(O)cc2)c(=O)n(C)c1=O the results were GSH fluor 11, Arr AP2 block -7.5, Pemphigus Ab inh 92.0, Avidin fluor 11, Arr-AP2 CP1 -8.3 and GST-FITC bead -12.0.
CCOc1ccc(-c2nc(CSCC(=O)NC3CC3)c(C)o2)cc1 was read as Arr AP2 block -2.5 and Pemphigus Ab inh 103.8.
Screening CC1CCCN(C2(O)C(=O)Nc3ccc(Cl)cc32)C1 (stereo not given) returned Arr AP2 block 57.0*, Pemphigus Ab inh 91.9, Arr-AP2 CP1 12.4 and GST-FITC bead -1.2.
For O=C(Nc1ccc2nc(-c3ccco3)c(-c3ccco3)nc2c1)NC1CC1 the results were GSH fluor 15, Arr AP2 block 58.0*, Avidin fluor 2, Arr-AP2 CP1 30.3 and GST-FITC bead 26.6.
`CCOc1cc(NC(=O)C2CC2)c(OCC)cc1NC(=O)c1ccccc1OCC` gave Arr AP2 block -5.7 and Pemphigus Ab inh 87.7.
Screening COc1cccc2c1cc1c(=O)n(CC(=O)NCCCN3CCN(C)CC3)nc(C)n12 returned Arr AP2 block 59.4*, Arr-AP2 CP1 -6.2 and GST-FITC bead 1.9.
`CC(=O)c1c(C)[nH]c(C(=O)OCC(=O)c2c(N)n(CC(C)C)c(=O)n(C)c2=O)c1C` gave Arr AP2 block -0.4, Pemphigus Ab inh 97.2, Arr-AP2 CP1 4.8 and GST-FITC bead 4.6.
Screening Cc1cc(C)cc(NC(=O)CSc2nc3nc(C)cc(C)n3n2)c1 returned Arr AP2 block 67.6*, Pemphigus Ab inh 100.6, Arr-AP2 CP1 -7.3 and GST-FITC bead 4.7.
`COc1ccc(NC(=O)CCN2CCN(c3ccc(F)cc3)CC2)cc1` gave Arr AP2 block 23.1 and Pemphigus Ab inh 92.7.
`CCOC(=O)C1CCN(c2cc3c(cc2NC(=O)c2ccccc2Cl)n(C)c(=O)n3C)CC1` gave Arr AP2 block -6.4, Pemphigus Ab inh 106.8, Arr-AP2 CP1 -4.1 and GST-FITC bead 1.1.
CCN(CCCNC(=O)Cn1ncc2c([nH]c3ccc(C)cc32)c1=O)c1cccc(C)c1 was read as Arr AP2 block 44.5.
Cc1cc(C)c(CN2CCN(CCCn3cnc(C(=O)Nc4ccc(C)c(C)c4)n3)CC2)c(C)c1 was read as Arr AP2 block 6.4 and Pemphigus Ab inh 107.7.
Cn1c(N)c(C(=O)COC(=O)c2ccco2)c(=O)n(C)c1=O was read as GSH fluor 7, Arr AP2 block 6.9, Pemphigus Ab inh 280.2, Avidin fluor 9, Arr-AP2 CP1 4.7 and GST-FITC bead 0.2.
For CCc1ccc(C(CNC(=O)c2ccc3c(=O)n(-c4ccccc4F)c(=S)[nH]c3c2)N(C)C)cc1 (stereo not given) the results were GSH fluor 9, Arr AP2 block 58.2*, Pemphigus Ab inh 102.2, Avidin fluor 26, Arr-AP2 CP1 -14.6 and GST-FITC bead 0.5.
`CC(NC(=O)c1ccco1)C(=O)N(C)Cc1ccc(C(F)(F)F)cc1` (stereo not given) gave Arr AP2 block 21.7.
For C[C@@H]1CC[C@@]2(O[C@@H](CCO)C[C@@H](O)[C@@H]2O)O1 the results were Arr AP2 block -4.3 and Pemphigus Ab inh 104.8.
For CC(C)[C@H](NC(=O)OCc1ccccc1)C(=O)OCc1cc(=O)oc2cc(O)ccc12 the results were Arr AP2 block 37.2 and Pemphigus Ab inh 108.8.
For COc1cccc(NC(=O)CC(=O)c2ccccc2)c1 the results were Arr AP2 block 63.0*, Pemphigus Ab inh 99.7, Arr-AP2 CP1 -0.5 and GST-FITC bead -8.4.
For N#Cc1cc([N+](=O)[O-])ccc1NC(=O)CSc1n[nH]c(=O)n1C1CC1 the results were Arr AP2 block 5.3 and Pemphigus Ab inh 95.5.
For Cc1ccccc1C(=O)Nc1cccc(NC(=S)NC(=O)c2cccs2)c1 the results were GSH fluor 10, Arr AP2 block 14.4, Pemphigus Ab inh 109.0 and Avidin fluor 9.
Screening CC(OC(=O)c1ccc(Cl)nc1)C(=O)NCc1ccc2c(c1)OCO2 (stereo not given) returned Arr AP2 block 61.3*, Pemphigus Ab inh 109.3, Arr-AP2 CP1 8.7 and GST-FITC bead -0.1.
CC(=O)CC(=O)Nc1ccc(C(N)=O)cc1 was read as GSH fluor 9, Arr AP2 block 45.5, Pemphigus Ab inh 122.1, Avidin fluor 12, Arr-AP2 CP1 -8.8 and GST-FITC bead -6.1.
Screening CCOC(=O)C1CCN(c2cc3c(cc2NC(=O)c2ccccc2F)n(C)c(=O)n3C)CC1 returned Arr AP2 block 34.5, Pemphigus Ab inh 104.6, Arr-AP2 CP1 -9.9 and GST-FITC bead 5.5.
Screening Cc1ccc(/C(COc2ccccc2O)=N\O)cc1 returned GSH fluor 12, Arr AP2 block 56.6*, Pemphigus Ab inh 85.7, Avidin fluor 8, Arr-AP2 CP1 7.9 and GST-FITC bead -0.2.
O=C(Cn1c(=O)[nH]c2ccccc2c1=O)Nc1ccc2c(c1)OCO2 was read as Arr AP2 block -1.6, Pemphigus Ab inh inconclusive, Arr-AP2 CP1 0.5 and GST-FITC bead -0.1.
